Drawing on article PMC8358123 (International Journal for Parasitology: Drugs and Drug …, 2021), this text covers EC50 and CC50 for 13 molecules.

The test system of data set [1] is T. cruzi Tulahuen CL2 β-galactosidase strain. Description: In vitro activity against T. cruzi intracellular amastigotes in MRC-5SV2 cells. The format is cell-based. The conditions noted are these: Trypanosoma cruzi, MRC-5 SV2, 168 h, read-out: T. cruzi EC50. The procedure, abridged: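 Nifurtimox-sensitive Tulahuen CL2 β-galactosidase parasites infected MRC-5SV2 fibroblasts in MEM with 200 mM L-glutamine, 16.5 mM NaHCO3 and 5% inactivated FCS, at 37 °C and 5% CO2. Wells held 4×10^3 cells and 4×10^4 parasites. Test compound was given as ten 4-fold dilutions (top 64 μM, <1% DMSO) for 7 days. CPRG was then added for 4 h at 37 °C and absorbance read at 540 nm. IC50 from % reduction versus untreated-infected controls; mean ± SEM, 2–4 experiments. Benznidazole reference.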

The subject of data set [2] is T. b. brucei (Squib 427 strain). Kind of data set: In vitro activity against T. b. brucei. The format is cell-based. As to conditions: Trypanosoma brucei, read-out: T. b. bruc. EC50.
In data set [3] the test system is T. b. rhodesiense (STIB-900 strain). Description: In vitro activity against T. b. rhodesiense. The class given is cell-based. As to conditions: Trypanosoma brucei, read-out: T. b. rhod. EC50. The procedure, abridged: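 STIB-900 parasites, axenic in HMI-9 with 10% FBS at 37 °C and 5% CO2, seeded at 4×10^3 parasites/well. Test compound was given as ten 4-fold dilutions (top 64 μM, <1% DMSO). Growth period […], then resazurin added and fluorescence measured after 24 h. IC50 from a sigmoid variable-slope fit versus untreated controls; mean ± SEM, 2–4 experiments. Suramin as reference.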

A short description of the next data set: MRC-5SV2 cytotoxicity. The class given is cell-based, human. As to conditions: human, MRC-5SV2 cells, MRC-5 CC50, MRC-5SV2 cells, 3 days incubation. The gist of the method: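 MRC-5SV2 cells (3×10^4 cells/mL) in MEM with Earl's salts, L-glutamine, NaHCO3 and 5% inactivated FCS, at 37 °C and 5% CO2. Exposure to test compound (ten 4-fold dilutions, top 64 μM, <1% DMSO) lasted 3 days. Resazurin was then added for 4 h at 37 °C, with fluorescence read at ex 550/em 590 nm. CC50 from % reduction relative to untreated (100%) and medium-only (0%) controls.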

A further data set is described as follows: PMM cytotoxicity. The class given is cell-based, mouse. As to conditions: Swiss, mouse, PMM CC50, primary peritoneal mouse macrophages.

Each structure is given as a SMILES string. Some results are limits rather than exact numbers.

For orientation: EC50 means the concentration that produces a half-maximal response. The term CC50 denotes the concentration that lowers cell viability or growth by half. High values mean better tolerance by the cells, low ones harm at low concentration.

For `Cc1ncnc2c1c(C1=CCCC1)cn2[C@@H]1O[C@H](CO)[C@@H](O)[C@H]1O` [compound 16], the EC50 in data set [1], in data set [2] and in data set [3] was > 64 µM in each case. The CC50 at 3 days in the data set “MRC-5SV2 cytotoxicity” is > 64 µM. Besides, the CC50 at 5 days in the data set “PMM cytotoxicity” is > 64 µM.

In the case of `C=C(C)c1cn([C@@H]2O[C@H](CO)[C@@H](O)[C@H]2O)c2ncnc(C)c12` [compound 14], the results for the EC50 in data set [1], in data set [2] and in data set [3] were 5.04 µM, 0.5 µM and < 0.25 µM, respectively. Also, it took 1.49 µM to reach half-maximal cytotoxicity in “MRC-5SV2 cytotoxicity” (CC50 at 3 days). The CC50 at 5 days in “PMM cytotoxicity” is > 64 µM.

For `CCc1cn([C@@H]2O[C@H](CO)[C@@H](O)[C@H]2O)c2ncnc(CC)c12` [compound 37], the values for the EC50 in data set [1], in data set [2] and in data set [3] were > 64 µM, 2.03 µM and 2.02 µM, respectively. Also, it took 20.2 µM to reach half-maximal cytotoxicity in “MRC-5SV2 cytotoxicity” (CC50 at 3 days). The CC50 at 5 days in “PMM cytotoxicity” is > 64 µM.

For `Cc1ncnc2c1c(C(C)C)cn2[C@@H]1O[C@H](CO)[C@@H](O)[C@H]1O` [compound 15], the EC50 was determined as 29.1 µM in data set [1], 0.67 µM in data set [2] and 0.51 µM in data set [3]. Also, in “MRC-5SV2 cytotoxicity”, the CC50 at 3 days is 0.3 µM. The CC50 at 5 days in “PMM cytotoxicity” is > 64 µM.

With `Cc1ncnc2c1c(C1=CCCCC1)cn2[C@@H]1O[C@H](CO)[C@@H](O)[C@H]1O` [compound 18], the EC50 in data set [1], in data set [2] and in data set [3] was > 64 µM each time. Besides, in “MRC-5SV2 cytotoxicity”, the CC50 at 3 days was > 64 µM. In addition, in the data set “PMM cytotoxicity”, the CC50 at 5 days was > 64 µM.

Consider `Cc1ncnc2c1c(C#CC(C)C)cn2[C@@H]1O[C@H](CO)[C@@H](O)[C@H]1O` [compound 31], for which the EC50 was > 64 µM in data set [1], 23.5 µM in data set [2] and 16 µM in data set [3]. The CC50 at 3 days in the data set “MRC-5SV2 cytotoxicity” was > 64 µM. Further, the CC50 at 5 days in “PMM cytotoxicity” is > 64 µM.

Turning to `CCCCCc1cn([C@@H]2O[C@H](CO)[C@@H](O)[C@H]2O)c2ncnc(C)c12` [compound 26], the EC50 in data set [1], in data set [2] and in data set [3] was > 64 µM each time. In the data set “MRC-5SV2 cytotoxicity”, the CC50 at 3 days is > 64 µM. Moreover, the CC50 at 5 days in “PMM cytotoxicity” is > 64 µM.

On to `Cc1ncnc2c1c(C1=CCOCC1)cn2[C@@H]1O[C@H](CO)[C@@H](O)[C@H]1O` [compound 20], for which the concentration giving a half-maximal response (EC50) stood at 2.87 ± 0.28 µM in data set [1], 12.3 ± 2.45 µM in data set [2] and 9.75 ± 0.02 µM in data set [3]. Moreover, the CC50 at 3 days in the data set “MRC-5SV2 cytotoxicity” is > 64 µM. Further, the CC50 at 5 days in “PMM cytotoxicity” is > 64 µM.

Consider `C=Cc1cn([C@@H]2O[C@H](CO)[C@@H](O)[C@H]2O)c2ncnc(C)c12` [compound 12], for which the figures for the EC50 in data set [1], in data set [2] and in data set [3] were 6.95 ± 1.29 µM, 2.73 ± 0.28 µM and 2.2 ± 0.11 µM, respectively. Further, the 50% cytotoxic concentration (CC50) at 3 days in the data set “MRC-5SV2 cytotoxicity” is > 64 µM. Besides, in “PMM cytotoxicity”, the CC50 at 5 days was > 64 µM.

With `CCCCC#Cc1cn([C@@H]2O[C@H](CO)[C@@H](O)[C@H]2O)c2ncnc(C)c12` [compound 27], the EC50 in data set [1] worked out at 2.08 µM; in data set [2], 0.52 µM; in data set [3], 1.19 µM. The same molecule gave a CC50 at 3 days in the data set “MRC-5SV2 cytotoxicity” of 7.58 µM. In the data set “PMM cytotoxicity”, the midpoint of cytotoxicity, the CC50 at 5 days, lay at 8 µM.

On to `CCc1cn([C@@H]2O[C@H](CO)[C@@H](O)[C@H]2O)c2ncnc(OC)c12` [compound 41], for which the results for the EC50 in data set [1], in data set [2] and in data set [3] were > 64 µM, 0.47 ± 0.01 µM and 1.31 ± 0.44 µM, respectively. Further, in “MRC-5SV2 cytotoxicity”, the CC50 at 3 days is > 64 µM. In addition, the CC50 at 5 days in “PMM cytotoxicity” was > 64 µM.

On to `Cc1ncnc2c1c(/C=C/c1ccccc1)cn2[C@@H]1O[C@H](CO)[C@@H](O)[C@H]1O` [compound 35], for which the EC50 in data set [1] is 1.94 ± 0.09 µM; in data set [2] it was 6.19 ± 0.57 µM; in data set [3], 4.54 ± 0.93 µM. The molecule also gave a CC50 at 3 days in the data set “MRC-5SV2 cytotoxicity” of 26.6 ± 1.42 µM. In the data set “PMM cytotoxicity”, this molecule registered a CC50 at 5 days of 32 µM.

Regarding `Cc1ncnc2c1c(SC(F)(F)F)cn2[C@@H]1O[C@H](CO)[C@@H](O)[C@H]1O` [compound 11], the concentration giving a half-maximal response (EC50) was 30.9 µM in data set [1], > 64 µM in data set [2] and > 64 µM in data set [3]. Further, the CC50 at 5 days in the data set “PMM cytotoxicity” was > 64 µM.
